How the values were obtained:
Stomach [1] = assay: Biodistribution in ICR mouse stomach assessed per organ at 370 kBq, iv after 2 mins by gamma-counting analysis; type: ADME, organism-based; conditions: in vivo
In short: (§1)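 Male ICR mice, n = 5 per time point, given the radiotracer in saline (370 kBq, 0.1 mL) by intravenous injection. Killed by decapitation at 2, 30, 60 or 120 min. Organs were excised, weighed and gamma-counted with decay correction. Uptake is expressed as % injected dose per gram of wet tissue against diluted standards of the injected material; stomach and intestine are expressed as % injected dose per organ. Mean ± SD.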

Brain [2] = assay: Biodistribution in ICR mouse brain at 370 kBq, iv after 30 mins by gamma-counting analysis; type: ADME, organism-based; conditions: in vivo, 0.5 h
In short: (§2)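 Male ICR mice (n = 5 per group) got 370 kBq tracer in 0.1 mL saline by iv injection. They were decapitated at 2, 30, 60 or 120 min, and organs were weighed and γ-counted. %ID/g was found against diluted aliquots of the injected dose, decay-corrected, and given as mean ± SD.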

Kidney [3] = assay: Biodistribution in ICR mouse kidney at 370 kBq, iv after 60 mins by gamma-counting analysis; type: ADME, organism-based; conditions: in vivo, 1 h; in short: as §2
Blood [4] = assay: Biodistribution in ICR mouse blood at 370 kBq, iv after 60 mins by gamma-counting analysis; type: ADME, organism-based; conditions: in vivo, 1 h; in short: as §2
Lung [5] = assay: Biodistribution in ICR mouse lung at 370 kBq, iv after 2 mins by gamma-counting analysis; type: ADME, organism-based; conditions: in vivo; in short: as §2
Stomach [6] = assay: Biodistribution in ICR mouse stomach assessed per organ at 370 kBq, iv after 60 mins by gamma-counting analysis in presence of haloperidol relative to control; type: ADME, organism-based; conditions: in vivo, 1 h
In short: (§3)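 Male ICR mice, n = 5 per group, received saline (0.1 mL) or haloperidol (0.1 mL, 1.0 mg/kg) via tail vein 5 min before the radiotracer (370 kBq, 0.1 mL, iv). Killed by decapitation at 60 min. Tissues were excised, weighed and gamma-counted. Values are % ID/g (stomach as % ID/organ) and percent change versus saline controls, compared by two-tailed independent Student's t test, p ≤ 0.05.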

Brain [7] = assay: Biodistribution in ICR mouse brain at 370 kBq, iv after 2 mins by gamma-counting analysis; type: ADME, organism-based; conditions: in vivo; in short: as §2
[8] = Lipophilicity, log D of the compound at pH 7.4 by shake flask method; type: physicochemical; conditions: buffer
In short: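 Shake flask: radiotracer (370 kBq) in 3 mL 1-octanol plus 3 mL 0.05 M sodium phosphate buffer pH 7.4, vortexed 3 min at room temperature, then centrifuged. Both phases were gamma-counted and log D = log(cpm/mL octanol ÷ cpm/mL buffer). The octanol layer was repartitioned until values were consistent. Triplicate, repeated three times.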

Bone [9] = assay: Biodistribution in ICR mouse bone at 370 kBq, iv after 60 mins by gamma-counting analysis in presence of haloperidol relative to control; type: ADME, organism-based, Bone element; conditions: in vivo, 1 h
In short: (§4)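 Male ICR mice (n = 5) got saline or haloperidol (0.1 mL, 1.0 mg/kg) via tail vein 5 min before 370 kBq tracer iv. Tissues were taken 60 min later and γ-counted as %ID/g (intestine as %ID/organ). Control and blocked groups were compared by two-tailed independent Student's t test, p ≤ 0.05.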

Spleen = assay: Biodistribution in ICR mouse spleen at 370 kBq, iv after 60 mins by gamma-counting analysis in presence of haloperidol relative to control; type: ADME, organism-based; conditions: in vivo, 1 h; in short: as §3
Lung [10] = assay: Biodistribution in ICR mouse lung at 370 kBq, iv after 30 mins by gamma-counting analysis; type: ADME, organism-based; conditions: in vivo, 0.5 h; in short: as §2
Heart [11] = assay: Biodistribution in ICR mouse heart at 370 kBq, iv after 120 mins by gamma-counting analysis; type: ADME, organism-based; conditions: in vivo, 2 h; in short: as §2
Heart [12] = assay: Biodistribution in ICR mouse heart at 370 kBq, iv after 60 mins by gamma-counting analysis in presence of haloperidol relative to control; type: ADME, organism-based; conditions: in vivo, 1 h; in short: as §4
Blood [13] = assay: Biodistribution in ICR mouse blood at 370 kBq, iv after 120 mins by gamma-counting analysis; type: ADME, organism-based; conditions: in vivo, 2 h; in short: as §2
Kidney [14] = assay: Biodistribution in ICR mouse kidney at 370 kBq, iv after 120 mins by gamma-counting analysis; type: ADME, organism-based; conditions: in vivo, 2 h; in short: as §2
Brain [15] = assay: Biodistribution in ICR mouse brain at 370 kBq, iv after 60 mins by gamma-counting analysis; type: ADME, organism-based; conditions: in vivo, 1 h; in short: as §2
Muscle tissue [16] = assay: Biodistribution in ICR mouse muscle at 370 kBq, iv after 30 mins by gamma-counting analysis; type: ADME, organism-based; conditions: in vivo, 0.5 h; in short: as §1
Stomach [17] = assay: Biodistribution in ICR mouse stomach assessed per organ at 370 kBq, iv after 30 mins by gamma-counting analysis; type: ADME, organism-based; conditions: in vivo, 0.5 h; in short: as §1
Lung [18] = assay: Biodistribution in ICR mouse lung at 370 kBq, iv after 60 mins by gamma-counting analysis in presence of haloperidol relative to control; type: ADME, organism-based; conditions: in vivo, 1 h; in short: as §3
[19] = Ratio of drug uptake from ICR mouse brain to blood after 60 mins; type: ADME, tissue-based; conditions: brain and blood
Muscle tissue [20] = assay: Biodistribution in ICR mouse muscle at 370 kBq, iv after 60 mins by gamma-counting analysis in presence of haloperidol relative to control; type: ADME, organism-based; conditions: in vivo, 1 h; in short: as §3
Liver [21] = assay: Biodistribution in ICR mouse liver at 370 kBq, iv after 2 mins by gamma-counting analysis; type: ADME, organism-based; conditions: in vivo; in short: as §2
Bone [22] = assay: Biodistribution in ICR mouse bone at 370 kBq, iv after 30 mins by gamma-counting analysis; type: ADME, organism-based, Bone element; conditions: in vivo, 0.5 h; in short: as §2
Muscle tissue [23] = assay: Biodistribution in ICR mouse muscle at 370 kBq, iv after 60 mins by gamma-counting analysis; type: ADME, organism-based; conditions: in vivo, 1 h; in short: as §1
Heart [24] = assay: Biodistribution in ICR mouse heart at 370 kBq, iv after 60 mins by gamma-counting analysis; type: ADME, organism-based; conditions: in vivo, 1 h; in short: as §2
Blood [25] = assay: Biodistribution in ICR mouse blood at 370 kBq, iv after 30 mins by gamma-counting analysis; type: ADME, organism-based; conditions: in vivo, 0.5 h; in short: as §2
[26] = Ratio of drug uptake from ICR mouse brain to blood after 120 mins; type: ADME, tissue-based; conditions: brain and blood
Intestine [27] = assay: Biodistribution in ICR mouse intestine assessed per organ at 370 kBq, iv after 60 mins by gamma-counting analysis; type: ADME, organism-based; conditions: in vivo, 1 h
In short: (§5)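 Male ICR mice (n = 5) got 370 kBq iv in 0.1 mL saline and were decapitated at 2, 30, 60 or 120 min. Whole intestine was γ-counted and expressed as percent injected dose per organ, decay-corrected, mean ± SD.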

Heart [28] = assay: Biodistribution in ICR mouse heart at 370 kBq, iv after 2 mins by gamma-counting analysis; type: ADME, organism-based; conditions: in vivo; in short: as §2
Blood [29] = assay: Biodistribution in ICR mouse blood at 370 kBq, iv after 2 mins by gamma-counting analysis; type: ADME, organism-based; conditions: in vivo; in short: as §2
Stomach [30] = assay: Biodistribution in ICR mouse stomach assessed per organ at 370 kBq, iv after 120 mins by gamma-counting analysis; type: ADME, organism-based; conditions: in vivo, 2 h; in short: as §1
Brain [31] = assay: Biodistribution in ICR mouse brain at 370 kBq, iv after 60 mins by gamma-counting analysis in presence of haloperidol relative to control; type: ADME, organism-based; conditions: in vivo, 1 h; in short: as §4
Liver [32] = assay: Biodistribution in ICR mouse liver at 370 kBq, iv after 30 mins by gamma-counting analysis; type: ADME, organism-based; conditions: in vivo, 0.5 h; in short: as §2
Intestine [33] = assay: Biodistribution in ICR mouse intestine assessed per organ at 370 kBq, iv after 2 mins by gamma-counting analysis; type: ADME, organism-based; conditions: in vivo; in short: as §5
Bone [34] = assay: Biodistribution in ICR mouse bone at 370 kBq, iv after 60 mins by gamma-counting analysis; type: ADME, organism-based, Bone element; conditions: in vivo, 1 h; in short: as §2
Intestine [35] = assay: Biodistribution in ICR mouse intestine assessed per organ at 370 kBq, iv after 30 mins by gamma-counting analysis; type: ADME, organism-based; conditions: in vivo, 0.5 h; in short: as §5
Kidney [36] = assay: Biodistribution in ICR mouse kidney at 370 kBq, iv after 60 mins by gamma-counting analysis in presence of haloperidol relative to control; type: ADME, organism-based; conditions: in vivo, 1 h; in short: as §4

Compound	Drug uptake (Stomach [1]) [%ID]	Drug uptake (Brain [2]) [% ID/g]	Drug uptake (Kidney [3]) [% ID/g]	Drug uptake (Blood [4]) [% ID/g]	Drug uptake (Lung [5]) [% ID/g]	Drug uptake (Stomach [6]) [%]	Drug uptake (Brain [7]) [% ID/g]	logD [8]	Drug uptake (Bone [9]) [%]	Drug uptake (Spleen) [%]	Drug uptake (Lung [10]) [% ID/g]	Drug uptake (Heart [11]) [% ID/g]	Drug uptake (Heart [12]) [%]	Drug uptake (Blood [13]) [% ID/g]	Drug uptake (Kidney [14]) [% ID/g]	Drug uptake (Brain [15]) [% ID/g]	Drug uptake (Muscle tissue [16]) [% ID/g]	Drug uptake (Stomach [17]) [%ID]	Drug uptake (Lung [18]) [%]	Kp at 1 h [19]	also measured
[18F]CCOc1ccc(CN2CCC3(CC2)OCc2ccccc23)cc1	1.45	9.32	10.87	0.8	47.91	208	8.07	2.41	18	5	25.89	8.54	-61	1.2	9.55	9.1	4.59	1.09	-76	11.4	Drug uptake (Muscle tissue [20]): -20%; Drug uptake (Liver [21]): 8.46 % ID/g; Drug uptake (Bone [22]): 3.3 % ID/g; Drug uptake (Muscle tissue [23]): 4.41 % ID/g; Drug uptake (Heart [24]): 10.74 % ID/g; Drug uptake (Blood [25]): 0.72 % ID/g; Kp at 2 h [26]: 7.5; Drug uptake (Intestine [27]): 7.81 %ID; Drug uptake (Heart [28]): 21.71 % ID/g; Drug uptake (Blood [29]): 1.71 % ID/g; Drug uptake (Stomach [30]): 0.89 %ID; Drug uptake (Brain [31]): -58%; Drug uptake (Liver [32]): 15.3 % ID/g; Drug uptake (Intestine [33]): 6.62 %ID; Drug uptake (Bone [34]): 4.27 % ID/g; Drug uptake (Intestine [35]): 8.02 %ID; Drug uptake (Kidney [36]): -47%
[18F]CCOCCOCCOc1ccc(CN2CCC3(CC2)OCc2ccccc23)cc1	2.19	5.2	4.37	3.35	20.68	28	5.79	1.9	-26	-32	4.46	3.25	17	3.52	3.96	4.63	2.42	2	6	1.4	Drug uptake (Muscle tissue [20]): 17%; Drug uptake (Liver [21]): 5.83 % ID/g; Drug uptake (Bone [22]): 4.1 % ID/g; Drug uptake (Muscle tissue [23]): 2.64 % ID/g; Drug uptake (Heart [24]): 3.43 % ID/g; Drug uptake (Blood [25]): 2.96 % ID/g; Kp at 2 h [26]: 1.1; Drug uptake (Intestine [27]): 4.68 %ID; Drug uptake (Heart [28]): 7.69 % ID/g; Drug uptake (Blood [29]): 1.97 % ID/g; Drug uptake (Stomach [30]): 2.03 %ID; Drug uptake (Brain [31]): -16%; Drug uptake (Liver [32]): 8.67 % ID/g; Drug uptake (Intestine [33]): 6.21 %ID; Drug uptake (Bone [34]): 4.51 % ID/g; Drug uptake (Intestine [35]): 6.72 %ID; Drug uptake (Kidney [36]): 11%
